In ChEMBL document CHEMBL3286344, “Bromopyrrole alkaloids isolated from the Patagonian bryozoan Aspidostoma giganteum” (J Nat Prod, 2014):
pIC50: −log10 of the molar value.

Test: Cytotoxicity against human 786-O cells assessed as growth inhibition by MTS assay
Format: functional, cell-based
Conditions: 786-0; call rule not given here
In short: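 Cells seeded at 2 × 10³/well in complete medium; after 24 h, serial doses 0.05−100 μM or DMSO vehicle in medium with 2% FBS for 3 days, medium with fresh compound replaced every 2 days. Viability by MTS reduction to formazan, read as 492/620 nm absorbance ratio; IC50 derived. Cells checked mycoplasma-free by Hoechst method.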
For O=C(NC[C@@H](O)c1cc(Br)c(O)c(Br)c1)c1[nH]cc(Br)c1Br, the IC50 was “Not Active”. For O=C(NC[C@@H](O)c1cc(Br)c(O)c(Br)c1)c1cc(Br)c(Br)[nH]1, the IC50 was “Not Active”. For O=C(NC[C@@H](O)c1cc(Br)c(O)c(Br)c1)c1[nH]c(Br)c(Br)c1Br, the IC50 was “Not Active”. With O=C1N[C@H](O)[C@H](c2c(Br)[nH]c3ccc(Br)cc23)n2c(Br)c(Br)c(Br)c21 the IC50 was “Not Active”. In the case of O=c1c2c(Br)c(Br)cn2c(-c2cc(Br)c(O)c(Br)c2)cn1-n1cc(-c2cc(Br)c(O)c(Br)c2)n2c(Br)c(Br)cc2c1=O, the IC50 was “Not Active”. With CCO[C@H](CNC(=O)c1[nH]c(Br)c(Br)c1Br)c1cc(Br)c(O)c(Br)c1 the IC50 was “Not Active”.

Same assay, conditions: Homo sapiens, 786-0; read-out: IC50
With COc1ccc(C(=O)C(NC(=O)c2cc(Br)c(Br)[nH]2)OC)cc1Br (stereo unspecified) the pIC50 was 4.00. CO[C@H]1NC(=O)c2c(Br)c(Br)c(Br)n2[C@H]1c1c(Br)[nH]c2ccc(Br)cc12 gave a pIC50 of 5.11. O=c1[nH]cc(-c2c(Br)[nH]c3ccc(Br)cc23)n2c(Br)c(Br)c(Br)c12 showed a pIC50 of 4.57. For O=C(NCCc1c(Br)[nH]c2cc(Br)cc(O)c12)c1cc(Br)c(Br)[nH]1, the pIC50 was 4.82. In the case of COc1cccc2c1C(=O)c1c(O)c3c(c(O)c1C2=O)C[C@@](O)(C(=O)CO)C[C@@H]3O[C@H]1C[C@H](N)[C@H](O)[C@H](C)O1 [DOXORUBICIN], the pIC50 was 6.89.
